Assays:
[1] = molecular target: Protein farnesyltransferase (Mus musculus, UniProt Q61239+Q8K2I1); experiment: Inhibition of H-Ras farnesylation expressed in mouse NIH3T3 cells; assay type: functional, cell-based
Procedure, shortened: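 Oncogenic H-Ras-transformed NIH3T3 cells were treated with a range of inhibitor concentrations. Detection used peroxidase-conjugated secondary antibodies and enhanced chemiluminescence. IC50 is the mean of three independent assays ± SD unless stated otherwise.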

Homo sapiens = organism: Homo sapiens; experiment: Selectivity ratio of IC50 for human geranylgeranyltransferase-1 to IC50 for human farnesyltransferase
[2] = molecular target: Geranylgeranyl transferase type 1 (Mus musculus, UniProt Q61239+Q8BUY9); experiment: Inhibition of Rap1A geranylgeranylation expressed in mouse NIH3T3 cells; assay type: functional, cell-based
Procedure, shortened: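 Oncogenic H-Ras-transformed NIH3T3 cells were treated with a range of inhibitor concentrations. […] Detection used peroxidase-conjugated secondary antibodies and enhanced chemiluminescence. IC50 is the mean of three independent assays ± SD unless stated otherwise.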

[3] = molecular target: Protein farnesyltransferase (Homo sapiens, UniProt P49354+P49356); experiment: Inhibition of human farnesyltransferase assessed as incorporation of [3H]FPP into H-Ras-CVLS; assay type: protein-complex assay
Procedure, shortened: (§1)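 In vitro radiometric assay measuring transfer of [3H]FPP (FTase) or [3H]GGPP (GGTase-I) onto recombinant H-Ras-CVLS or H-Ras-CVLL, respectively.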

[4] = molecular target: Geranylgeranyl transferase type I (Homo sapiens, UniProt P49354+P53609); experiment: Inhibition of human geranylgeranyltransferase-1 assessed as incorporation of [3H]GGPP into H-Ras-CVLL; assay type: protein-complex assay; procedure, shortened: as §1

Question: Which IC50 [1] does the source give for `Cn1cnc(S(=O)(=O)N(CCN(Cc2cncn2C)c2ccc(C#N)cc2)Cc2ccc(-c3ccccc3)cc2)c1` here?
Answer: 5000 nM

Question: And the Selectivity ratio (Homo sapiens)?
Answer: 4.3

Question: And the IC50 [2]?
Answer: > 10000 nM

Question: And the IC50 [3]?
Answer: 1700 nM

Question: What about the IC50 [4] of the same compound?
Answer: 7300 nM

Question: What does the source list for `Cn1cnc(S(=O)(=O)N(CCN(Cc2cncn2C)c2ccc(C#N)cc2)Cc2ccsc2)c1`?
Answer: IC50 [1]: 400 nM; Selectivity ratio (Homo sapiens): 14; IC50 [2]: > 10000 nM; IC50 [3]: 67 nM; IC50 [4]: 940 nM

Question: `Cn1cncc1CN(CCN(CC1CCCCC1)S(=O)(=O)c1ccccn1)c1ccc(C#N)cn1` was tested. Which IC50 [1] did it give?
Answer: 288 nM

Question: And the Selectivity ratio (Homo sapiens)?
Answer: 2

Question: What about the IC50 [2] of the same compound?
Answer: 19000 nM

Question: What about the IC50 [3] of the same compound?
Answer: 350 nM

Question: What about the IC50 [4] of the same compound?
Answer: 690 nM

Question: How did the IC50 [1] turn out when `Cn1cnc(S(=O)(=O)N(CCN(Cc2cncn2C)c2ccc(C#N)cc2)Cc2ccc(-n3cccc3)cc2)c1` was run?
Answer: 4000 nM

Question: And the Selectivity ratio (Homo sapiens)?
Answer: 15

Question: And the IC50 [2]?
Answer: > 10000 nM

Question: And the IC50 [3]?
Answer: 390 nM

Question: What about the IC50 [4] of the same compound?
Answer: 5800 nM

Question: How did the IC50 [1] turn out when `Cc1ccccc1CN(CCN(Cc1cncn1C)c1ccc(C#N)cc1)S(=O)(=O)c1cn(C)cn1` was run?
Answer: 1000 nM

Question: And the Selectivity ratio (Homo sapiens)?
Answer: 15

Question: And the IC50 [2]?
Answer: > 10000 nM

Question: What about the IC50 [3] of the same compound?
Answer: 51 nM

Question: What about the IC50 [4] of the same compound?
Answer: 780 nM

Question: Which results are given for `Cn1cnc(S(=O)(=O)N(CCN(Cc2cncn2C)c2ccc(C#N)cc2)Cc2ccc(C#N)cc2)c1`?
Answer: IC50 [1]: > 10000 nM; Selectivity ratio (Homo sapiens): 18; IC50 [2]: > 10000 nM; IC50 [3]: 370 nM; IC50 [4]: 6500 nM

Question: Which IC50 [1] does the source give for `Cn1cnc(S(=O)(=O)N(CCN(Cc2cncn2C)c2ccc(C#N)cc2)CC2CCCCC2)c1` here?
Answer: 100 nM

Question: What about the Selectivity ratio (Homo sapiens) of the same compound?
Answer: 8.8

Question: What about the IC50 [2] of the same compound?
Answer: > 10000 nM

Question: And the IC50 [3]?
Answer: 60 nM

Question: What about the IC50 [4] of the same compound?
Answer: 530 nM

Question: With `Cn1cnc(S(=O)(=O)N(CCN(Cc2cncn2C)c2ccc(C#N)cc2)CC2CC2)c1` as the compound, how does the IC50 [1] read?
Answer: > 10000 nM

Question: And the Selectivity ratio (Homo sapiens)?
Answer: > 17

Question: And the IC50 [2]?
Answer: > 10000 nM

Question: And the IC50 [3]?
Answer: 590 nM

Question: What about the IC50 [4] of the same compound?
Answer: > 10000 nM

Question: For `Cn1cncc1CN(CCN(Cc1ccccc1)S(=O)(=O)c1cccs1)c1ccc(C#N)cc1`, which IC50 [1] is on record?
Answer: 500 nM

Question: What about the Selectivity ratio (Homo sapiens) of the same compound?
Answer: 200

Question: And the IC50 [2]?
Answer: > 10000 nM

Question: And the IC50 [3]?
Answer: 50 nM

Question: What about the IC50 [4] of the same compound?
Answer: 10000 nM
